In ChEMBL document CHEMBL5584271, “Synthesis and Biological Analysis of Iso-dimethyltryptamines in a Model of Light-Induced Retinal Degeneration” (2024):
Active and inactive are the calls of the source. No cut-off for these calls is given here.

Legend:
Mus musculus [1] = assay: (§1) Protection against light-induced retinal degeneration in dark-adaptated BALB/c albino mouse assessed as reduction in ONL thinning at 10 mg/kg, ip dosed preincubated with compound for 15 to 30 mins of mydriasis followed by exposure to bright light at 15kLux for 30 mins by electroretinography analysis; type: functional, organism-based; details: time 45-60 min
Outline: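 Dark-adapted BALB/c albino mice (5–8 weeks) were dosed ip at 10 mg/kg (vehicle 25% DMSO/75% saline) 30 min before 30 min of 15 kLux white light. Pupils were dilated with metaoxedrine/tropicamide at 30 and 15 min prior. One week later, OCT centred on the optic nerve head measured ONL thickness 500 μm from the ONH border, averaged over four quadrants. Analysis used Welch's ANOVA with Dunnett's T3 tests.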

Mus musculus [2] = assay: as §1, with “ERG a- and b-wave amplitude deterioration” for “ONL thinning”; type: functional, organism-based; details: time 45-60 min
Outline: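 BALB/c albino mice (5–8 weeks) were dark-adapted overnight and given 10 mg/kg ip in 25% DMSO/75% saline 30 min before light. Pupils were dilated with metaoxedrine (20 mg/mL) plus tropicamide (4 mg/mL) at 30 and 15 min prior. Freely moving mice received 30 min of 15 kLux white light. ERG a- and b-wave amplitudes were recorded one week later (10 cd·s/m2 stimulus). Analysis used Welch's ANOVA with Dunnett's T3 post hoc tests.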

Mus musculus [3] = assay: as §1, with “[…] relative to control” for “analysis”; type: functional; parameters: scale not given: the % may be the effect or the level left; details: time 45-60 min
Outline: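 Same LIRD protocol in BALB/c mice aged 5–8 weeks: 10 mg/kg ip in 25% DMSO/saline 30 min before 30 min of 15 kLux white light, with mydriatics given beforehand. OCT imaging one week later, centred on the optic nerve head. ONL thickness measured 500 μm from the ONH border and averaged over four quadrants. Compared with vehicle; Welch's ANOVA with Dunnett's T3.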

Mus musculus [4] = assay: as §1, with “ERG a- and b-wave amplitude deterioration” for “ONL thinning”, “analysis relative to control” for “analysis”; type: functional; parameters: scale not given: the % may be the effect or the level left; details: time 45-60 min
Outline: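 BALB/c albino mice aged 5–8 weeks, dark-adapted overnight. Dosed 10 mg/kg ip in 25% DMSO/75% saline 30 min before light. Pupils dilated with metaoxedrin (20 mg/mL) plus tropicamide (4 mg/mL) at 30 and 15 min prior. Exposed to 15 kLux white light for 30 min, freely moving. ERG a- and b-wave amplitudes recorded one week later at 10 cd·s/m2 stimulus. Compared with vehicle; mean ± SEM.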

[5] = molecular target: T1, 5-hydroxytryptamine receptor 1A (Homo sapiens) (UniProt P08908); assay: Binding affinity to 5-HT1A (unknown origin)
T1 sequence (whole entry): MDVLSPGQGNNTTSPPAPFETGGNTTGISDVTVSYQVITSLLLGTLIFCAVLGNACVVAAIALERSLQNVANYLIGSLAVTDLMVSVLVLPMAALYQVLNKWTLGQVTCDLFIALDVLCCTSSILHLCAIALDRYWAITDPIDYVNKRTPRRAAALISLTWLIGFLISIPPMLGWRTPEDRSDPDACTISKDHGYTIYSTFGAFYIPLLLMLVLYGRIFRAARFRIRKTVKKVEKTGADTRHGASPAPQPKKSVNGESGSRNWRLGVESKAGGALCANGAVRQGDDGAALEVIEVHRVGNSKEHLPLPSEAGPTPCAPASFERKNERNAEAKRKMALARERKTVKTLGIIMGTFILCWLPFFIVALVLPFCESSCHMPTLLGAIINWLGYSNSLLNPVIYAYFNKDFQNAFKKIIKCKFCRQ

[6] = molecular target: 5-hydroxytryptamine receptor 2A (Homo sapiens) (UniProt P28223); assay: Binding affinity to 5-HT2A (unknown origin)
Chain of 5-hydroxytryptamine receptor 2A (Homo sapiens) (P28223 whole entry): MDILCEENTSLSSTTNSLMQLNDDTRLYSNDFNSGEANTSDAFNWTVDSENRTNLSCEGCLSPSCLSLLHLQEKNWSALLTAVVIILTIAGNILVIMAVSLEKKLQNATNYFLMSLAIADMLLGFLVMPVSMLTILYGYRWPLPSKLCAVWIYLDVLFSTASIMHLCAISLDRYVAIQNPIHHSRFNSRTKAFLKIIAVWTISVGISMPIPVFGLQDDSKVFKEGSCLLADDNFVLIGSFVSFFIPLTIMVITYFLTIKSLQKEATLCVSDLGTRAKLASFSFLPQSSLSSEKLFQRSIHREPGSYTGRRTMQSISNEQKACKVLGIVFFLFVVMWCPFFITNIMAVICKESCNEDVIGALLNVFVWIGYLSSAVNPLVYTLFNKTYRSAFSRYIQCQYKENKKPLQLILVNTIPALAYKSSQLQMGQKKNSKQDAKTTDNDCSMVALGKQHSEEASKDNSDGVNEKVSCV

[7] = molecular target: 5-hydroxytryptamine receptor 2B (Homo sapiens) (UniProt P41595); assay: Binding affinity to 5-HT2B (unknown origin)
Chain of 5-hydroxytryptamine receptor 2B (Homo sapiens) (P41595 whole entry): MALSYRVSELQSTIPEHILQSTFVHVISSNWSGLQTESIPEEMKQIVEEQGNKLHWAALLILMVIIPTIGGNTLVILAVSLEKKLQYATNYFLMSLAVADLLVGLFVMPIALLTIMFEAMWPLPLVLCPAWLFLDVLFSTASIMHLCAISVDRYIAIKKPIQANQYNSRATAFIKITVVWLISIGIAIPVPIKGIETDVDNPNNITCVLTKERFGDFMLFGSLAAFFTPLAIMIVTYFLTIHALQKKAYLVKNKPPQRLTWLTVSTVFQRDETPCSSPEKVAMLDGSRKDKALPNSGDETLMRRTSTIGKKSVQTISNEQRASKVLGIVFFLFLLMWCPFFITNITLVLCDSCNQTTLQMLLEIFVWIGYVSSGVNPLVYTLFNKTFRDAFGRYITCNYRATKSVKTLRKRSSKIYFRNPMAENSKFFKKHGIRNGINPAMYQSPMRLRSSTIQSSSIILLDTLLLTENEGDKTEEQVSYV

[8] = molecular target: T2, 5-hydroxytryptamine receptor 2C (Homo sapiens) (UniProt P28335); assay: Binding affinity to 5-HT2C (unknown origin)
T2 sequence (whole entry): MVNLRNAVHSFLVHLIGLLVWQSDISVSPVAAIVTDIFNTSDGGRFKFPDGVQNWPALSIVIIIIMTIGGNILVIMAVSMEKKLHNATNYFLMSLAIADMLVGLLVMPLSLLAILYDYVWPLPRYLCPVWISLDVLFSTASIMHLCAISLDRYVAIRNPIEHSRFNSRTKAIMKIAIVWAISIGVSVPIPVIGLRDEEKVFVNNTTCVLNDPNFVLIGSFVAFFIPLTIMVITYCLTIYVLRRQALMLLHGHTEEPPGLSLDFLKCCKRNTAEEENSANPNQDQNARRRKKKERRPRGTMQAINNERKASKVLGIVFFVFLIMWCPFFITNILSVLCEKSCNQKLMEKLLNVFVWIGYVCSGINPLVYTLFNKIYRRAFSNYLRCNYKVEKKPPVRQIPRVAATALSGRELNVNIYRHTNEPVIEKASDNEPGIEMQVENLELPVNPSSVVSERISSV

Compound	Activity (Mus musculus [1])	Activity (Mus musculus [2])	other results
CN1C[C@@]2(C)C[C@]23c2cccc4[nH]cc(c24)C[C@@H]13	Active	Active	–
CN(C)CCn1cc(Cc2ccccn2)c2c(Br)cccc21	Active	Active	–
CN1C[C@@H](CO)C=C2c3cccc4[nH]cc(c34)C[C@@H]21	inactive	inactive	–
CN(C)CCn1cc(Cc2ccccn2)c2cc(F)ccc21	inactive	inactive	–
CN1C[C@@H](CO)C=C2c3cccc4[nH]cc(c34)C[C@H]21	Active	Active	–
CN(C)CCn1cc(Cc2ccccn2)c2ccc(F)cc21	inactive	inactive	–
CC(C)C[C@H]1C(=O)N2CCC[C@H]2[C@]2(O)O[C@](NC(=O)[C@@H]3C=C4c5cccc6[nH]c(Br)c(c56)C[C@H]4N(C)C3)(C(C)C)C(=O)N12 [BROMOCRIPTINE]	–	–	Activity (Mus musculus [3]): 70%; Activity (Mus musculus [4]): 70%
CN1C[C@H](CO)C=C2c3cccc4[nH]cc(c34)C[C@@H]21	inactive	inactive	–
CCN(CC)C(=O)[C@H]1CN(C)[C@H]2Cc3c[nH]c4cccc(c34)[C@@H]1C2	inactive	inactive	Activity [5]: inactive; Activity [6]: inactive; Activity [7]: inactive; Activity [8]: inactive
CN1C[C@H](CO)C=C2c3cccc4[nH]cc(c34)C[C@H]21	Active	Active	–
CN1C[C@]2(C)C[C@@]23c2cccc4[nH]cc(c24)C[C@H]13	Active	Active	–
